Experiments:
[1] = molecular target: T1, α-subunit of the bovine retinal rod CNG channel (RETα) (Bos taurus, UniProt Q00194); type: biochemical; conditions: 10 μM Ni^2+; subsaturating cGMP (25 μM); steady state
T1 sequence (Q00194 1-690): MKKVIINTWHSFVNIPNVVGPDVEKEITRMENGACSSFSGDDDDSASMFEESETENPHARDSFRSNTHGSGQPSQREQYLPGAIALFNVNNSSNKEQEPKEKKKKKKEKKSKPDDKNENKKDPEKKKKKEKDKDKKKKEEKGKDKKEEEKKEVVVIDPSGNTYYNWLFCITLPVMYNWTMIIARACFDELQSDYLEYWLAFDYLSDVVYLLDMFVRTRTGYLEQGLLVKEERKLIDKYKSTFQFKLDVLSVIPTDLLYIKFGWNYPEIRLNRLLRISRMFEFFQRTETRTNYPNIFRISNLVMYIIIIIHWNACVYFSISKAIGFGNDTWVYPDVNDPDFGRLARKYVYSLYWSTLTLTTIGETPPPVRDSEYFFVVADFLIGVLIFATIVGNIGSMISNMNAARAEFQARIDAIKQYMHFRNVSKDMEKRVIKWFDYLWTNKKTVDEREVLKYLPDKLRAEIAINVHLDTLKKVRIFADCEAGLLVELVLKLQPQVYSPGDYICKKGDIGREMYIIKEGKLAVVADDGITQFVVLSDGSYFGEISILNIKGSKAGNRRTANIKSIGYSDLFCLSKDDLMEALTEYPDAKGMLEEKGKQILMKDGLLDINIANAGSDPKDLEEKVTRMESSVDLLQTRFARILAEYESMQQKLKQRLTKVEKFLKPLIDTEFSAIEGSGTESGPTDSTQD
Method in brief: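 RETα was expressed in oocytes from 50 nl of 50 ng/μl RNA. Inside-out patches were held at −75 mV in symmetrical NaCl/EGTA/EDTA/HEPES, pH 7.5, with solution exchange within 50 ms. Current was normalized to Imax: residual current after 1 min preexposure then 2 mM cGMP, or steady-state current with compound added during 2 mM cGMP. Ki and Hill coefficient came from a modified Hill fit; τa from single-exponential fits; mean ± SEM.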

rod CNG channels = conditions: ref Molokanova et al. 1999a; cited from earlier work

Row | Structure (SMILES) | effect of Ni^2+ on genistein inhibition [1] | effect on genistein's action on CNG channels (rod CNG channels)
1 | [Ni+2] [Ni^2+] | only reduces genistein inhibition | 
2 | Nc1ncnc2c1ncn2[C@@H]1O[C@H](COP(=O)(O)OP(=O)(O)NP(=O)(O)O)[C@@H](O)[C@H]1O [AMP-PNP] |  | competitive inhibitor of genistein's action on CNG channels
3 | O=CN/C=C/c1cc(O)ccc1O [erbstatin] |  | noncompetitively prevents genistein's effect on the channels

Source: paper PMC2225614 (The Journal of General Physiology, 2001)
